Source: PubChem BioAssay (several laboratories)
Rtt109 Vps75: inhibitors of C. albicans Rtt109/Vps75 HAT, primary screen, biochemical, ThioGlo CoA-SH fluorescence, plate reader; Histone acetyltransferase RTT109 (Candida albicans (strain SC5314 / ATCC MYA-2876)), …; purified Rtt109/Vps75, 4 h; inhibition, % at 34.9 µM; 0.16% of 330,000 active; AID 540336, 2011;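 active means inhibition of at least 50% in every replicate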
Target sequence (Q5AAJ8 whole entry, looked up): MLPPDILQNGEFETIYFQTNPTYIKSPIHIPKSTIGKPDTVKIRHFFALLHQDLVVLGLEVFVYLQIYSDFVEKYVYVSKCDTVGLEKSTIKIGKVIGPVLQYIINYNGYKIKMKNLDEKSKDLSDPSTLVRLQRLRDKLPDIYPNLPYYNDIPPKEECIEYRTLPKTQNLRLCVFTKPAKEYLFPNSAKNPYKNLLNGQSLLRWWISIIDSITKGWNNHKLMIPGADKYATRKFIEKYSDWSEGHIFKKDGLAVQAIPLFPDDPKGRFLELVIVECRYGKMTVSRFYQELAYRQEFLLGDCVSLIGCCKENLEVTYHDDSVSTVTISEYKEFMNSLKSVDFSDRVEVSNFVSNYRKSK
ALR H2O2 inh: inhibitors of human ALR sulfhydryl oxidase, primary screen, biochemical, H2O2 detection, HRP-luminol luminescence, single point. AID 485317, 2010. 3.8% of 290,000 active. purified ALR, DTT oxidation. FAD-linked sulfhydryl oxidase ALR (Homo sapiens), P55789. inhibition, % (concentration not given with the values);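 active means mean replicate inhibition above about 79%, with every replicate also reaching it, limit read from the data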
UCH37 DUB inh: inhibitors of human UCH37 deubiquitinase, primary screen, biochemical, Ub-AMC cleavage, fluorescence. Ubiquitin carboxyl-terminal hydrolase isozyme L5 (Homo sapiens), Q9Y5K5. purified proteasome/UCH37. inhibition, % (test concentration not listed). 0.33% of 330,000 active. AID 588478, 2011;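 active means mean inhibition over replicate wells above about 20%, limit read from the data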;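 further: 0% = compound-free wells with enzyme and 100% = wells lacking proteasome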
Target sequence (Q9Y5K5 whole entry, looked up): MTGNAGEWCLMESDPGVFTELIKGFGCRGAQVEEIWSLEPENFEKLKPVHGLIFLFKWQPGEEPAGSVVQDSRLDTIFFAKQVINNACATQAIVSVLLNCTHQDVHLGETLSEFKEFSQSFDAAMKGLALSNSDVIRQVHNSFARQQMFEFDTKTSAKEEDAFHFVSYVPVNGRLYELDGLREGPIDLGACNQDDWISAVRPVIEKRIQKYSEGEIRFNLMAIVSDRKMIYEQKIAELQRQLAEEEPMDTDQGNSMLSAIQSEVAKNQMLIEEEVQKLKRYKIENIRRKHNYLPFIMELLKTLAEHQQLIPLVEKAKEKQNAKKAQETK
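Material: Human UCH37 enzyme supplied as purified proteasome complex | Schedule: 30 min compound-proteasome preincubation then 25 min substrate reaction, room temperature | Detection: AMC fluorescence from Ub-AMC cleavage, excitation 355 nm, emission 460 nm | Benchmarks: Wells without proteasome as full block, compound-free enzyme plus substrate as uninhibited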
FAS-TE inh: FAS thioesterase domain inhibitors, primary screen, biochemical, fluorescence intensity, uHTS | inhibition, % at 15 µM | AID 602261, 2012 | recombinant FAS-TE, OMFH fluorogenic substrate, fluorescence endpoint | 0.67% of 360,000 active;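 active means compounds whose normalised, plate-corrected inhibition of enzyme fluorescence in the single-dose primary screen is 50% or more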;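 further: 0% = DMSO with enzyme and 100% = substrate without enzyme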
M18AAP inhibitor: PfM18AAP inhibitors, malaria aminopeptidase, primary screen, biochemical, QFRET, recombinant enzyme | M18 aspartyl aminopeptidase (Plasmodium falciparum 3D7) | H-Glu-NHMec fluorogenic cleavage | inhibition, % at 7.35 µM | 1.2% of 290,000 active;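 active means inhibition above the campaign mean inhibition over all tested compounds plus 3 SD, cut at about 28% in these data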;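 further: 0% = plate median of test compound wells and 100% = 2 mM ZnCl2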
HDAC3 inh: HDAC3 deacetylase inhibitors, primary screen, biochemical, fluorescence, cell-free homogeneous | Histone deacetylase 3 (Homo sapiens), O15379 | recombinant HDAC3, fluorogenic peptide/trypsin coupled | inhibition, % at 8.3 µM | 0.15% of 320,000 active; in the data active means inhibition above about 26%, passing the limit was not always enough
* = called active by the depositor. Shown are actives, neighbours in structure and some others; about 4.6% of the full set was active somewhere.

Results for CC(=O)/C(=N/Nc1cccc(Cl)c1)N1CCOCC1 ?
Rtt109 Vps75: -1.6; ALR H2O2 inh: 98.2*; FAS-TE inh: -0.3; M18AAP inhibitor: -6.6; HDAC3 inh: 14.1

What do the screens show for `Cc1cccc(C(=O)OCC(=O)Nc2c(C)n(C)n(-c3ccccc3)c2=O)c1`?
Rtt109 Vps75: -0.8; UCH37 DUB inh: 2.4; FAS-TE inh: -6.1; HDAC3 inh: 2.0

How did COc1ccc(NC2CCCN(C(=O)c3ccccc3N3CCOCC3)C2)cc1OC (stereo unspecified) do in these assays?
Rtt109 Vps75: -5.1; ALR H2O2 inh: 97.8*; UCH37 DUB inh: 2.4; FAS-TE inh: -5.6; M18AAP inhibitor: 4.9; HDAC3 inh: 0.3

How did O=[N+]([O-])c1cccc(-c2n[nH]c(=S)n2-c2ccc(Br)cc2)c1 do in these assays?
Rtt109 Vps75: 4.1; ALR H2O2 inh: 94.8*; UCH37 DUB inh: 3.6; FAS-TE inh: 5.2; M18AAP inhibitor: 21.8; HDAC3 inh: 0.9

What do the screens show for `O=C(CSc1nc(NS(=O)(=O)c2ccccc2)cc(=O)[nH]1)Nc1ccc(F)cc1`?
Rtt109 Vps75: 18.2; ALR H2O2 inh: 98.4*; UCH37 DUB inh: 2.6; FAS-TE inh: -9.3; M18AAP inhibitor: 4.3; HDAC3 inh: -4.5

How did Cc1cccc(N/N=C/c2ccc(C)s2)c1 do in these assays?
Rtt109 Vps75: 4.8; ALR H2O2 inh: -12.1; FAS-TE inh: -1.2; M18AAP inhibitor: 22.1; HDAC3 inh: -15.4

Results for CCOC(=O)CSc1nc2sc3c(c2c(=O)n1-c1ccc(OC)cc1)CCN(C)C3 ?
Rtt109 Vps75: -24.8; ALR H2O2 inh: 99.2*; UCH37 DUB inh: -4.6; FAS-TE inh: -10.1; M18AAP inhibitor: 7.4; HDAC3 inh: 0.7

What do the screens show for `CC(C)(C)S(=O)(=O)C(C#N)=NNc1ccc(C#N)cc1`?
UCH37 DUB inh: 9.6

How did CC(=NOCC(=O)NN=Cc1ccccc1)c1cccs1 do in these assays?
UCH37 DUB inh: 2.2

Results for CN(Cc1nc(-c2cccnc2)no1)S(=O)(=O)c1ccccc1 ?
Rtt109 Vps75: -9.6; UCH37 DUB inh: 0.8; FAS-TE inh: -3.2; M18AAP inhibitor: -12.9; HDAC3 inh: 0.2

How did CS/C(=C\[N+](=O)[O-])Nc1ccc(F)cc1 do in these assays?
Rtt109 Vps75: -1.9; ALR H2O2 inh: 20.0; UCH37 DUB inh: 3.7; FAS-TE inh: -5.4; M18AAP inhibitor: 0.7; HDAC3 inh: -2.1

Results for CCOC(=O)N1CCN(CC(O)c2ccc3c(c2)CCN3)CC1 (stereo unspecified) ?
Rtt109 Vps75: 17.3; ALR H2O2 inh: 82.4*; UCH37 DUB inh: -0.1; FAS-TE inh: -6.0; M18AAP inhibitor: 2.5; HDAC3 inh: 0.8

Results for CC(=O)C1C(=O)CC(C)(O)C(C(C)=O)C1c1ccc(N(C)C)cc1 (stereo unspecified) ?
Rtt109 Vps75: 6.4; ALR H2O2 inh: 98.0*; UCH37 DUB inh: 6.3; FAS-TE inh: -8.1; M18AAP inhibitor: 21.0; HDAC3 inh: 1.2

Results for Cc1cc2nc(CO)[nH]c2cc1C ?
Rtt109 Vps75: 3.9; ALR H2O2 inh: 5.9; UCH37 DUB inh: 3.6; FAS-TE inh: -5.2; M18AAP inhibitor: 0.2; HDAC3 inh: -2.1

What do the screens show for `O=C(NC1CC1)c1ccc(S(=O)(=O)NC2CCCCCC2)cc1`?
Rtt109 Vps75: -5.5; ALR H2O2 inh: -3.6; UCH37 DUB inh: 4.5; FAS-TE inh: 0.3; M18AAP inhibitor: -0.4; HDAC3 inh: -6.7

How did CC(=NC1CC1)c1c(-c2ccccc2)[nH]n(-c2nc3ccccc3s2)c1=O do in these assays?
Rtt109 Vps75: -0.3; ALR H2O2 inh: 31.6; UCH37 DUB inh: 5.4; FAS-TE inh: 14.6; M18AAP inhibitor: 3.9; HDAC3 inh: 0.7

How did CNc1sc(C(=O)c2cccs2)c(N)c1-c1nc2ccccc2s1 do in these assays?
Rtt109 Vps75: 4.5; ALR H2O2 inh: 3.0; UCH37 DUB inh: 0.8; FAS-TE inh: 17.3; M18AAP inhibitor: 10.8; HDAC3 inh: 6.3

Results for CCOC(=O)c1c(/N=C/c2cc(OC)cc([N+](=O)[O-])c2O)sc(C)c1C ?
Rtt109 Vps75: -0.6; ALR H2O2 inh: 46.0; FAS-TE inh: -9.1; M18AAP inhibitor: 28.1*; HDAC3 inh: 7.4

How did O=C(Nc1ccc(Nc2ccccc2)cc1)c1ccc(Br)o1 do in these assays?
Rtt109 Vps75: 32.9; ALR H2O2 inh: 99.4*; UCH37 DUB inh: 4.4; FAS-TE inh: 25.5; M18AAP inhibitor: 8.9; HDAC3 inh: 1.0

Results for CC(=O)N1CCC(Nc2ccc(C)cc2)CC1 ?
Rtt109 Vps75: -11.9; ALR H2O2 inh: 98.4*; UCH37 DUB inh: 1.6; FAS-TE inh: -6.6; M18AAP inhibitor: -11.9; HDAC3 inh: 4.4

How did N=C1C(c2nc(-c3ccc(Cl)cc3)cs2)=C(O)CN1CCCN1CCOCC1 do in these assays?
Rtt109 Vps75: -4.4; ALR H2O2 inh: 98.1*; UCH37 DUB inh: 2.9; FAS-TE inh: 3.4; M18AAP inhibitor: 1.1; HDAC3 inh: 3.4

What do the screens show for `O=C(COC(=O)C1CC(O)CN1S(=O)(=O)c1ccccc1[N+](=O)[O-])Nc1ccc2ccccc2c1` (stereo unspecified)?
UCH37 DUB inh: 1.4

What do the screens show for `O=C(CNC(=O)c1ccc2c(c1)OCCO2)NN=Cc1ccc(O)cc1O`?
UCH37 DUB inh: -7.5

Results for COc1cc(C(=O)NN=Cc2coc3ccccc3c2=O)cc(OC)c1OC ?
UCH37 DUB inh: -29.5

What do the screens show for `Cc1cc(-c2ccccc2)nc(NN=Cc2ccccc2)n1`?
UCH37 DUB inh: 2.2

How did CCN(CCCNC(=O)COc1cc(=O)n(C)c2ccccc12)c1cccc(C)c1 do in these assays?
Rtt109 Vps75: -11.5; ALR H2O2 inh: 98.5*; UCH37 DUB inh: -1.0; FAS-TE inh: 6.0; M18AAP inhibitor: 9.2; HDAC3 inh: -1.9

Results for CCc1c(C(=O)NNC(=S)Nc2ccc(S(=O)(=O)Nc3ncccn3)cc2)csc1C ?
Rtt109 Vps75: 3.2; ALR H2O2 inh: 98.0*; UCH37 DUB inh: 4.9; FAS-TE inh: -6.9; M18AAP inhibitor: 17.9; HDAC3 inh: 1.3

What do the screens show for `CCN(CC)CCN1c2ccccc2Sc2ccccc21`?
Rtt109 Vps75: -0.4; ALR H2O2 inh: 99.7*; UCH37 DUB inh: 0.7; FAS-TE inh: -1.1; M18AAP inhibitor: 6.8; HDAC3 inh: 1.6

How did Cc1cc(=O)[nH]c(SCC(=O)Nc2nc(-c3ccccc3)cs2)n1 do in these assays?
Rtt109 Vps75: -5.8; ALR H2O2 inh: 98.8*; FAS-TE inh: -2.3; M18AAP inhibitor: 3.0; HDAC3 inh: -0.5

How did C=CCC[C@@H](Cc1ccc(F)cc1)C(=O)OC[C@@H]1CCCN1C(=O)[C@@H](CC=C)CC(=O)N(CCO)Cc1ccccc1 do in these assays?
Rtt109 Vps75: 0.7; ALR H2O2 inh: -8.9; UCH37 DUB inh: -0.3; FAS-TE inh: 36.2; HDAC3 inh: 28.2*

What do the screens show for `O=C(Nc1nnc(-c2ccc3c(c2)CCCC3)o1)c1c(F)cccc1F`?
Rtt109 Vps75: 2.5; ALR H2O2 inh: 95.2*; UCH37 DUB inh: 0.0; FAS-TE inh: -0.8; M18AAP inhibitor: -17.9; HDAC3 inh: -5.7

How did CCOc1ccccc1N1CCN(C/C=C/c2ccc(N(C)C)cc2)CC1 do in these assays?
Rtt109 Vps75: 4.7; ALR H2O2 inh: 98.6*; UCH37 DUB inh: 3.8; FAS-TE inh: -5.3; M18AAP inhibitor: -7.7; HDAC3 inh: 0.6
